Reference: ChEMBL document CHEMBL1144069, “Cytotoxic activities of hypocretenolides from Leontodon hispidus” (J Nat Prod, 1999)
pIC50: −log10 of the molar value. The source made the active and inactive calls. The rule behind the calls is not given here.

Tests used:
[1] = Cytotoxicity against human GTB cells after 5 hrs by MTT assay; format: functional, cell-based
Procedure, shortened: (§1)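 Leukemic cells at 0.5 × 10^6 cells/mL in RPMI were exposed to 0.01–2.00 µM compound (0.1% final DMSO) at 37 °C and 5% CO2. Viability was measured as MTT formazan, dissolved in DMSO and read at 550 and 630 nm. Three wells per point, on three separate days (n = 9). IC50 was taken graphically from per-experiment dose curves.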

[2] = test system: HL-60; test: Cytotoxicity against human HL-60 cells after 5 hrs by MTT assay; format: functional, cell-based; details: HL-60, 5 h; procedure, shortened: as §1
[3] = test system: A-431; test: Cytotoxicity against human A431 cells after 24 hrs by [3H]thymidine incorporation assay; format: functional, cell-based
Procedure, shortened: (§2)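 Adherent tumor cells (100 µL at 1 × 10^6 cells/mL) were overlaid with 100 µL of medium containing compound in the 0.25–4.00 µM range (0.1% final DMSO). The medium control had no compound. Cells were incubated for 24, 48 or 72 h at 37 °C and 5% CO2, then pulsed 24 h with 3H-thymidine. They were harvested onto glass filters and counted by liquid scintillation. Three wells per point, on three separate days (n = 9). IC50 was taken graphically.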

[4] = test system: A-431; test: Cytotoxicity against human A431 cells after 48 hrs by [3H]thymidine incorporation assay; format: functional, cell-based; procedure, shortened: as §2
[5] = test system: A-431; test: Cytotoxicity against human A431 cells after 72 hrs by [3H]thymidine incorporation assay; format: functional, cell-based; procedure, shortened: as §2
[6] = test system: HEp-2; test: Cytotoxicity against human HEP2 cells after 24 hrs by [3H]thymidine incorporation assay; format: functional, cell-based; procedure, shortened: as §2
[7] = test system: HEp-2; test: Cytotoxicity against human HEP2 cells after 48 hrs by [3H]thymidine incorporation assay; format: functional, cell-based; procedure, shortened: as §2
[8] = test system: HEp-2; test: Cytotoxicity against human HEP2 cells after 72 hrs by [3H]thymidine incorporation assay; format: functional, cell-based; procedure, shortened: as §2
[9] = test system: MCF7; test: Cytotoxicity against human MCF7 cells after 24 hrs by [3H]thymidine incorporation assay; format: functional, cell-based; procedure, shortened: as §2
[10] = test system: MCF7; test: Cytotoxicity against human MCF7 cells after 48 hrs by [3H]thymidine incorporation assay; format: functional, cell-based; procedure, shortened: as §2
[11] = test system: MCF7; test: Cytotoxicity against human MCF7 cells after 72 hrs by [3H]thymidine incorporation assay; format: functional, cell-based; procedure, shortened: as §2
[12] = test system: OVCAR-3; test: Cytotoxicity against human OVCAR-3 cells after 24 hrs by [3H]thymidine incorporation assay; format: functional, cell-based; procedure, shortened: as §2
[13] = test system: OVCAR-3; test: Cytotoxicity against human OVCAR-3 cells after 48 hrs by [3H]thymidine incorporation assay; format: functional, cell-based; procedure, shortened: as §2
[14] = test system: OVCAR-3; test: Cytotoxicity against human OVCAR-3 cells after 72 hrs by [3H]thymidine incorporation assay; format: functional, cell-based; procedure, shortened: as §2
[15] = Cytotoxicity against human SK MEL28 cells after 24 hrs by [3H]thymidine incorporation assay; format: functional, cell-based; details: SK-MEL-28; procedure, shortened: as §2
[16] = Cytotoxicity against human SK MEL28 cells after 48 hrs by [3H]thymidine incorporation assay; format: functional, cell-based; details: SK-MEL-28; procedure, shortened: as §2
[17] = Cytotoxicity against human SK MEL28 cells after 72 hrs by [3H]thymidine incorporation assay; format: functional, cell-based; details: SK-MEL-28; procedure, shortened: as §2
[18] = Cytotoxicity against human SK37 cells after 24 hrs by [3H]thymidine incorporation assay; format: functional, cell-based; procedure, shortened: as §2
[19] = Cytotoxicity against human SK37 cells after 48 hrs by [3H]thymidine incorporation assay; format: functional, cell-based; procedure, shortened: as §2
[20] = Cytotoxicity against human SK37 cells after 72 hrs by [3H]thymidine incorporation assay; format: functional, cell-based; procedure, shortened: as §2
[21] = test system: SW872; test: Cytotoxicity against human SW872 cells after 24 hrs by [3H]thymidine incorporation assay; format: functional, cell-based; procedure, shortened: as §2
[22] = test system: SW872; test: Cytotoxicity against human SW872 cells after 48 hrs by [3H]thymidine incorporation assay; format: functional, cell-based; procedure, shortened: as §2
[23] = test system: SW872; test: Cytotoxicity against human SW872 cells after 72 hrs by [3H]thymidine incorporation assay; format: functional, cell-based
Procedure, shortened: (§3)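 Adherent tumour cells at 1 × 10^6 cells/mL (100 µL per well) overlaid with an equal volume of medium carrying test substance across 0.25–4.00 µM. Medium-only controls. Incubated 24, 48 or 72 h at 37 °C, 5% CO2, then pulsed 24 h with 3H-thymidine and harvested onto glass filters for scintillation counting. Final DMSO 0.1%. Triplicate wells, three days (n = 9). IC50 read graphically from each experiment's dose curve.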

[24] = test system: ZR-75-1; test: Cytotoxicity against human ZR-75-1 cells after 24 hrs by [3H]thymidine incorporation assay; format: functional, cell-based; procedure, shortened: as §3
[25] = test system: ZR-75-1; test: Cytotoxicity against human ZR-75-1 cells after 48 hrs by [3H]thymidine incorporation assay; format: functional, cell-based; procedure, shortened: as §3
[26] = test system: ZR-75-1; test: Cytotoxicity against human ZR-75-1 cells after 72 hrs by [3H]thymidine incorporation assay; format: functional, cell-based; procedure, shortened: as §3
[27] = test system: CD34+ cell; test: Antiproliferative activity against CSF and human recombinant erythropoietin-induced human CD34+ cells proliferation assessed as inhibition of BFU-erythroid formation at 1 uM after 12 days by clonogenic assay; format: functional, cell-based
Procedure, shortened: (§4)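 Human CD34+ cells were immunomagnetically selected from mononuclear cells, with purity checked by FACS. They were plated at 2 × 10^3 cells/dish in Iscove's 0.8% methylcellulose with 30% FCS. Stimulation used 3 U/mL rhEPO plus 10% agar-stimulated leukocyte-conditioned medium. Final concentrations were 0.25–2.00 µM. Dishes were run in duplicate and repeated once (n = 4). CFU-E and mature BFU-E were scored at 12 days; primitive BFU-E and CFU-GM (>50 cells) at 18 days. IC50 was read graphically.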

[28] = test system: CD34+ cell; test: Antiproliferative activity against CSF and human recombinant erythropoietin-induced human CD34+ cells proliferation assessed as inhibition of CFU-erythroid formation at 1 uM after 12 days by clonogenic assay; format: functional, cell-based; procedure, shortened: as §4
[29] = Antiproliferative activity against CSF and human recombinant erythropoietin-induced human CD34+ cells proliferation assessed as inhibition of BFU-erythroid formation at 0.5 uM after 12 days by clonogenic assay; format: functional, CD34+ cell; design: scale not given: the % may be the effect or the level left; procedure, shortened: as §4
[30] = Antiproliferative activity against CSF and human recombinant erythropoietin-induced human CD34+ cells proliferation assessed as inhibition of CFU-erythroid formation at 0.5 uM after 12 days by clonogenic assay; format: functional, CD34+ cell; design: scale not given: the % may be the effect or the level left; procedure, shortened: as §4
[31] = test system: CD34+ cell; test: Antiproliferative activity against CSF and human recombinant erythropoietin-induced human CD34+ cells proliferation assessed as inhibition of BFU-erythroid formation after 12 days by clonogenic assay; format: functional, cell-based; procedure, shortened: as §4
[32] = (§5) Antiproliferative activity against CSF and human recombinant erythropoietin-induced human CD34+ cells proliferation assessed as inhibition of CFU-erythroid formation after 12 days by clonogenic assay; format: functional, CD34+ cell; procedure, shortened: as §4
[33] = test system: CD34+ cell; test: as §5; format: functional; procedure, shortened: as §4
[34] = test system: CD34+ cell; test: Antiproliferative activity against CSF and human recombinant erythropoietin-induced human CD34+ cells proliferation assessed as inhibition of CFU-GM formation after 18 days by clonogenic assay
[35] = Antiproliferative activity against CSF and human recombinant erythropoietin-induced human CD34+ cells proliferation assessed as inhibition of CFU-GM formation at 0.5 uM after 18 days by clonogenic assay; design: scale not given: the % may be the effect or the level left

C=C(C(=O)O[C@@H]1[C@@H](O)[C@H](O)[C@@H](OCC2=C3C(=O)C=C(C)[C@@]34C[C@@H](CC2)C(=C)C(=O)O4)O[C@H]1CO)[C@@H]1CCC(CO)=C2C(=O)C=C(C)[C@@]2(O)C1
pIC50 [1]: 7.15 | pIC50 [2]: 7.00 | pIC50 [3]: 6.15 | pIC50 [4]: 6.15 | pIC50 [5]: 6.30 | pIC50 [6]: 6.10 | pIC50 [7]: 6.15 | pIC50 [8]: 6.22 | pIC50 [9]: 6.30 | pIC50 [10]: 6.52 | pIC50 [11]: 6.40 | pIC50 [12]: 6.05 | pIC50 [13]: 6.00 | pIC50 [14]: 6.00 | pIC50 [15]: 5.89 | pIC50 [16]: 6.05 | pIC50 [17]: 6.40 | pIC50 [18]: 5.89 | pIC50 [19]: 6.05 | pIC50 [20]: 6.15 | pIC50 [21]: 5.82 | pIC50 [22]: 5.85 | pIC50 [23]: 5.85 | pIC50 [24]: 6.52 | pIC50 [25]: 6.52 | pIC50 [26]: 6.30 | Activity [27]: Active | Activity [28]: Active | Activity [29]: 60% | Activity [30]: 60% | Activity [31]: Dose-dependent effect | IC100 [32]: 2 µM | Activity [33]: Dose-dependent effect | Activity [34]: Dose-dependent effect | Activity [35]: 60%
